Data set [1] is described as follows: Half life in human liver microsomes in presence of NADPH by LC-MS/MS analysis. It counts as ADME, Microsome.
In data set [2] the target is Keap1/Nrf2 (Homo sapiens, UniProt Q14145). In words: Inhibition of Keap1-Nrf2 Interaction (unknown origin) by fluorescence anisotropy. It counts as protein assay. A general note: Polarisation of emitted light reports the rotation of a fluorescent probe.
Data set [3] is described as follows: Partition coefficient, logD between n-octanol and pH 7.4 buffer by HPLC analysis. It counts as physicochemical. The note with it: n-octanol/pH 7.4 buffer.
For data set [4], the target named is T1, Keap1/Nrf2 (Homo sapiens) (UniProt Q16236+Q14145). In words: Inhibition of Keap1-Nrf2 Interaction in human HaCaT cells assessed as increase in NQO1 protein level at 0.25 uM incubated for 16 hrs by Western blot analysis relative to control. It counts as cell-based. Summed up: (§1)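 HaCaT keratinocytes were grown in DMEM with 10% FBS and 1% antibiotics, then treated at 70–80% confluence in complete medium, with DMSO as vehicle. RIPA lysates (~40 μg protein) were run on 10% SDS-PAGE and immunoblotted for NRF2 and NQO1, with β-actin as loading control and chemiluminescent detection. Values are mean fold change versus DMSO from two biological replicates.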

Data set [5] deals with T1, Keap1/Nrf2 (Homo sapiens). The data set can be described thus: Inhibition of Keap1-Nrf2 Interaction in human HaCaT cells assessed as increase in Nrf2 protein level at 0.25 uM incubated for 16 hrs by Western blot analysis relative to control. It counts as cell-based. The essentials:
as §1
On the technique in general: In western blotting, separated proteins are transferred to a membrane and probed.

Sequence of Keap1/Nrf2 (Q16236 whole entry): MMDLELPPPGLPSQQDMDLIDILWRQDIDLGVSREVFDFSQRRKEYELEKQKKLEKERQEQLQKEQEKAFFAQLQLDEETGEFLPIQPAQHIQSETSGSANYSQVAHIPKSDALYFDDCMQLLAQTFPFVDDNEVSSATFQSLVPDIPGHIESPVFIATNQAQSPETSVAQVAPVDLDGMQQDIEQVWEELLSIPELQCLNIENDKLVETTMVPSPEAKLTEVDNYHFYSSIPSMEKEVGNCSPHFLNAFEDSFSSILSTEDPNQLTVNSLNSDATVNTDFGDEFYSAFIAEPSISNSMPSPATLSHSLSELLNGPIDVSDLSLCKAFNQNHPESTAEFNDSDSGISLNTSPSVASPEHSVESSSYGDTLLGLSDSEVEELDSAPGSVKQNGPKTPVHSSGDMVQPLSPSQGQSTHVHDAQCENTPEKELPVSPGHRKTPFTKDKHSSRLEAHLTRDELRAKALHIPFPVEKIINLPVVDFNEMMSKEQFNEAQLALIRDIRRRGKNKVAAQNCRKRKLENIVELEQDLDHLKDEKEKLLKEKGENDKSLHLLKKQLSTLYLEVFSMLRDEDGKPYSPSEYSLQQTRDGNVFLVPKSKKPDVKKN
Sequence of Keap1/Nrf2 (Q14145 whole entry): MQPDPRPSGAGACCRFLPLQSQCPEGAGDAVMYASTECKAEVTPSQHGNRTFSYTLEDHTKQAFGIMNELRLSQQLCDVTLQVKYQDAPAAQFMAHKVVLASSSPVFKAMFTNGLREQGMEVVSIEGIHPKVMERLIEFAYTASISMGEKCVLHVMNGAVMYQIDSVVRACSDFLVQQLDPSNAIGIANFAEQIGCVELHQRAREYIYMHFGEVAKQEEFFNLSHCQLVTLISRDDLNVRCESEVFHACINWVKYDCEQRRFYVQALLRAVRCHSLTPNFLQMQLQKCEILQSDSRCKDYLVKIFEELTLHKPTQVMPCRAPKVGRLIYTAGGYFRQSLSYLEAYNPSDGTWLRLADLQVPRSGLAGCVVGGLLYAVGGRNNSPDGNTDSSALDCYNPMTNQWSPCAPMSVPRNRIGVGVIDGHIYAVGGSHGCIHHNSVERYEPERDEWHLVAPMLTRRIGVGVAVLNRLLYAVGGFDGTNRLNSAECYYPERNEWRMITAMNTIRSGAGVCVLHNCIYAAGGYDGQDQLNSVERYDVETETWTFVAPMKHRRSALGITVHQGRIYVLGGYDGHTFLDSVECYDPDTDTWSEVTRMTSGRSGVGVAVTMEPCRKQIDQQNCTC
T1 sequence (Q14145 whole entry, looked up): as the sequence (Q14145 whole entry) above
T1 sequence (Q16236 whole entry, looked up): as the sequence (Q16236 whole entry) above

The term IC50 denotes the point on the concentration scale where inhibition reaches its midpoint. In the case of `O=C(O)CN(c1cnc(N(CC(=O)O)S(=O)(=O)c2ccc(O)cc2)c2ccccc12)S(=O)(=O)c1ccc(O)cc1`, the t1/2 in data set [1] amounted to 0.05 h. Half-maximal inhibition in data set [2] (IC50) was put at 350 nM.
In general, logD refers to the decadic logarithm of the distribution of all forms, ionised or not, between an organic phase and buffer at a given pH. High values mean a more lipophilic compound, low ones a more hydrophilic compound. As for `COc1ccc(S(=O)(=O)Nc2cnc(N(C(C)C(=O)O)S(=O)(=O)c3ccc(OC)cc3)c3ccccc23)cc1` (stereo not given), the logD in data set [3] is -1.1. Inhibition in data set [2] was half-maximal at 2300 nM (IC50).
For the compound `COc1ccc(S(=O)(=O)N(CCF)c2cnc(N(CC(=O)O)S(=O)(=O)c3ccc(OC)cc3)c3ccccc23)cc1`, the logD in data set [3] was -0.1. Also, the t1/2 in data set [1] turned out to be 0.967 h. The compound also displayed an IC50 in data set [2] of 210 nM.
As for `COC(=O)[C@]12CCC(C)(C)C[C@H]1[C@H]1C(=O)C=C3[C@@]4(C)C=C(C#N)C(=O)C(C)(C)[C@@H]4CC[C@@]3(C)[C@]1(C)CC2`, the results for the fold change (FC) in data set [4] and in data set [5] were 1.43 and 3.34, respectively.
Regarding `COc1ccc(S(=O)(=O)N(C)c2cnc(N(CC(=O)O)S(=O)(=O)c3ccc(OC)cc3)c3ccccc23)cc1`, in data set [3], the logD stood at 0. Also, in data set [1], the t1/2 amounted to 0.1 h. In data set [2], this compound yielded an IC50 of 1000 nM.
On the same counts, the results for `COc1ccc(S(=O)(=O)N(CC(F)F)c2cnc(N(CC(=O)O)S(=O)(=O)c3ccc(OC)cc3)c3ccccc23)cc1` are 0.2, 1.62 h and 55 nM.
Taken in the same sequence, the figures for `COc1ccc(S(=O)(=O)N(CC(F)(F)F)c2cnc(N(CC(=O)O)S(=O)(=O)c3ccc(F)cc3)c3ccccc23)cc1` were 0.6, above 3 h and 130 nM.
As for `COc1ccc(S(=O)(=O)N(CC(F)(F)F)c2cnc(N(CC(=O)O)S(=O)(=O)c3ccc(OC)cc3)c3ccccc23)cc1`, in data set [3], the logD was 0.5. Moreover, the t1/2 in data set [1] is 2.27 h.
Compound `COc1ccc(S(=O)(=O)N(CC(=O)O)c2ncc(N(CC(=O)O)S(=O)(=O)c3ccc(F)cc3)c3ccccc23)cc1` returned a logD in data set [3] of -1.8. The same compound registered an IC50 in data set [2] of 240 nM.
Regarding `COc1ccc(S(=O)(=O)Nc2cnc(N(CC(=O)O)S(=O)(=O)c3ccc(OC)cc3)c3ccccc23)cc1`, the t1/2 in data set [1] worked out at 0.617 h. Also, in data set [2], half-maximal inhibition (IC50) was put at 230 nM.
Compound `COc1ccc(S(=O)(=O)N(CC(=O)O)c2ncc(N(CC(F)(F)F)S(=O)(=O)c3ccc(F)cc3)c3ccccc23)cc1` had a logD in data set [3] of 0.5. Moreover, the t1/2 in data set [1] was above 3 h. The same compound gave an IC50 in data set [2] of 120 nM.
For `COc1ccc(S(=O)(=O)N(CC(=O)O)c2cnc(N(CC(=O)O)S(=O)(=O)c3ccc(F)cc3)c3ccccc23)cc1`, the logD in data set [3] is -1.9. For the same compound, half-maximal inhibition in data set [2] (IC50) was put at 280 nM.
Turning to `O=C(O)CN(c1cnc(N(CC(=O)O)S(=O)(=O)c2ccc(F)cc2)c2ccccc12)S(=O)(=O)c1ccc(F)cc1`, the IC50 in data set [2] came to 430 nM.
Take `O=C(O)CN(c1ncc(N(CC(F)(F)F)S(=O)(=O)c2ccc(F)cc2)c2ccccc12)S(=O)(=O)c1ccc(F)cc1`: the logD in data set [3] was 0.6. In addition, in data set [1], the t1/2 was above 3 h. For the same compound, the IC50 in data set [2] was determined as 420 nM.
As for `COc1ccc(S(=O)(=O)Nc2ncc(N(CC(=O)O)S(=O)(=O)c3ccc(OC)cc3)c3ccccc23)cc1`, the logD in data set [3] was -0.5. In data set [2], this compound registered an IC50 of 1100 nM.

Values taken from ChEMBL document CHEMBL4602608, “Isoquinoline Kelch-like ECH-Associated Protein 1-Nuclear Factor (Erythroid-Derived 2)-like 2 (KEAP1-NRF2) Inhibitors with High Metabolic Stability” (J Med Chem, 2020).
